The source made the active and inactive calls. The calls are words filed in the database; no cut-off is given here.
Assays:
[1] = target: CCR4-NOT transcription complex subunit 9 (Homo sapiens) (UniProt Q92600); assay: Binding affinity to RCD1 protein in human INA-6 cells after 3 hrs by nanoLC-MS/MS method; format: cell-based
How it was run: (§1)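 The biotinylated inhibitor was loaded on streptavidin beads, with empty beads as the control. Eluates were trypsin-digested and run by nanoLC-MS/MS. Inhibitor/control ratios came from label-free quantification, taken as medians of five biological replicates. Enrichment was called at Benjamini-Hochberg-adjusted limma p < 0.02.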

[2] = target: Serine/threonine-protein phosphatase 6 catalytic subunit (Homo sapiens) (UniProt O00743); assay: Binding affinity to serine/threonine-protein phosphatase 6 catalytic subunit in human INA-6 cells after 3 hrs by nanoLC-MS/MS method; format: cell-based; how it was run: as §1
[3] = target: DNA-dependent protein kinase catalytic subunit (Homo sapiens) (UniProt P78527); assay: Binding affinity to PRKDC protein in human INA-6 cells after 3 hrs by nanoLC-MS/MS method; format: cell-based; how it was run: as §1
[4] = target: CCR4-NOT transcription complex subunit 4 (Homo sapiens) (UniProt O95628); assay: Binding affinity to CCR4-NOT transcription complex subunit 4 in human INA-6 cells after 3 hrs by nanoLC-MS/MS method; format: cell-based; how it was run: as §1
[5] = target: Gem-associated protein 7 (Homo sapiens) (UniProt Q9H840); assay: Binding affinity to GEMIN7 in human INA-6 cells after 3 hrs by nanoLC-MS/MS method; format: cell-based; how it was run: as §1
Sequence of Gem-associated protein 7 (Homo sapiens) (Q9H840 whole entry): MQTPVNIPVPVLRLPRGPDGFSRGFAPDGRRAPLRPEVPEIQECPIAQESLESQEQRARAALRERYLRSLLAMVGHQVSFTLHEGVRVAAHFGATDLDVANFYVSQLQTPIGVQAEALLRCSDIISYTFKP

[6] = target: CCR4-NOT transcription complex subunit 2 (Homo sapiens) (UniProt Q9NZN8); assay: Binding affinity to CCR4-NOT transcription complex subunit 2 in human INA-6 cells after 3 hrs by nanoLC-MS/MS method; format: cell-based; how it was run: as §1
[7] = target: CCR4-NOT transcription complex subunit 7 (Homo sapiens) (UniProt Q9UIV1); assay: Binding affinity to CCR4-NOT transcription complex subunit 7 in human INA-6 cells after 3 hrs by nanoLC-MS/MS method; format: cell-based; how it was run: as §1
Sequence of CCR4-NOT transcription complex subunit 7 (Homo sapiens) (Q9UIV1 whole entry, one chain of several): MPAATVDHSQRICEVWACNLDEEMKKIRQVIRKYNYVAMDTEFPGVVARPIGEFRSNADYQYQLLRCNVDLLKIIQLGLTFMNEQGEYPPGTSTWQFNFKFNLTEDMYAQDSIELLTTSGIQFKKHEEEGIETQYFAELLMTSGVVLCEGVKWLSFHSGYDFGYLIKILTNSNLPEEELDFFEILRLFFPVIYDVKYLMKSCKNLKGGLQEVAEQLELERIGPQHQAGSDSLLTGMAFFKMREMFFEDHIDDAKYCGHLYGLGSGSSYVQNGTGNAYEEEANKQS

[8] = target: Exportin-T (Homo sapiens) (UniProt O43592); assay: Binding affinity to XPOT protein in human INA-6 cells after 3 hrs by nanoLC-MS/MS method; format: cell-based; how it was run: as §1
[9] = target: Serine/threonine-protein kinase mTOR (Homo sapiens) (UniProt P42345); assay: Binding affinity to mTOR protein in human INA-6 cells after 3 hrs by nanoLC-MS/MS method; format: cell-based; how it was run: as §1
[10] = target: Serine/threonine-protein phosphatase 6 regulatory subunit 2 (Homo sapiens) (UniProt O75170); assay: Binding affinity to PP6R2 protein in human INA-6 cells after 3 hrs by nanoLC-MS/MS method; format: cell-based; how it was run: as §1
Sequence of Serine/threonine-protein phosphatase 6 regulatory subunit 2 (Homo sapiens) (O75170 whole entry): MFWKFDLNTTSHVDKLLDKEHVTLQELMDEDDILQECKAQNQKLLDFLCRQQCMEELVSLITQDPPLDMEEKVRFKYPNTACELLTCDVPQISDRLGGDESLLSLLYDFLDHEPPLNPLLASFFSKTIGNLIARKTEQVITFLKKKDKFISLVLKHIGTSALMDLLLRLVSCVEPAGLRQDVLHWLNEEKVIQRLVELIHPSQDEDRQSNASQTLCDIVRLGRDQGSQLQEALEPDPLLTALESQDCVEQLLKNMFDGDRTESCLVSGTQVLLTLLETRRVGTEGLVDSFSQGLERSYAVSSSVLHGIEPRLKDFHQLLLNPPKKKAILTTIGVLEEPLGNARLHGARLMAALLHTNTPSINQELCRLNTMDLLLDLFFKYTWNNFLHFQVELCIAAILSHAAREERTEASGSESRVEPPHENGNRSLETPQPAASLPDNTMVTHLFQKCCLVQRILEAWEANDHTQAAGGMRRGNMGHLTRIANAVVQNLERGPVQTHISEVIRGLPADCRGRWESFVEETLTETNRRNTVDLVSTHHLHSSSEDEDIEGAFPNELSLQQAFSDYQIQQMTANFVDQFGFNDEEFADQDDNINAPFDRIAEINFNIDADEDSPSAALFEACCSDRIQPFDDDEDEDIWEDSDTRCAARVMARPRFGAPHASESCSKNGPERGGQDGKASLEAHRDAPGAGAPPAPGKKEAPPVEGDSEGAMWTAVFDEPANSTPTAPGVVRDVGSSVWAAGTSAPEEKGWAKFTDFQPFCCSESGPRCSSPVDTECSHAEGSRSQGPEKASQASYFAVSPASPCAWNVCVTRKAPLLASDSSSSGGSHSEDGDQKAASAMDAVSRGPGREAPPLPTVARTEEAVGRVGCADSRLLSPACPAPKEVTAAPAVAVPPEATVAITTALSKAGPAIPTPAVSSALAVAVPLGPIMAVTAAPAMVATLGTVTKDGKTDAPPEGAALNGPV

[11] = target: Programmed cell death protein 6 (Homo sapiens) (UniProt O75340); assay: Binding affinity to PDCD6 protein in human INA-6 cells after 3 hrs by nanoLC-MS/MS method; format: cell-based; how it was run: as §1
[12] = target: CCR4-NOT transcription complex subunit 11 (Homo sapiens) (UniProt Q9UKZ1); assay: Binding affinity to CCR4-NOT transcription complex subunit 11 in human INA-6 cells after 3 hrs by nanoLC-MS/MS method; format: cell-based; how it was run: as §1
[13] = target: Conserved oligomeric Golgi complex subunit 7 (Homo sapiens) (UniProt P83436); assay: Binding affinity to COG7 in human INA-6 cells after 3 hrs by nanoLC-MS/MS method; format: cell-based; how it was run: as §1
Sequence of Conserved oligomeric Golgi complex subunit 7 (Homo sapiens) (P83436 whole entry, one chain of several): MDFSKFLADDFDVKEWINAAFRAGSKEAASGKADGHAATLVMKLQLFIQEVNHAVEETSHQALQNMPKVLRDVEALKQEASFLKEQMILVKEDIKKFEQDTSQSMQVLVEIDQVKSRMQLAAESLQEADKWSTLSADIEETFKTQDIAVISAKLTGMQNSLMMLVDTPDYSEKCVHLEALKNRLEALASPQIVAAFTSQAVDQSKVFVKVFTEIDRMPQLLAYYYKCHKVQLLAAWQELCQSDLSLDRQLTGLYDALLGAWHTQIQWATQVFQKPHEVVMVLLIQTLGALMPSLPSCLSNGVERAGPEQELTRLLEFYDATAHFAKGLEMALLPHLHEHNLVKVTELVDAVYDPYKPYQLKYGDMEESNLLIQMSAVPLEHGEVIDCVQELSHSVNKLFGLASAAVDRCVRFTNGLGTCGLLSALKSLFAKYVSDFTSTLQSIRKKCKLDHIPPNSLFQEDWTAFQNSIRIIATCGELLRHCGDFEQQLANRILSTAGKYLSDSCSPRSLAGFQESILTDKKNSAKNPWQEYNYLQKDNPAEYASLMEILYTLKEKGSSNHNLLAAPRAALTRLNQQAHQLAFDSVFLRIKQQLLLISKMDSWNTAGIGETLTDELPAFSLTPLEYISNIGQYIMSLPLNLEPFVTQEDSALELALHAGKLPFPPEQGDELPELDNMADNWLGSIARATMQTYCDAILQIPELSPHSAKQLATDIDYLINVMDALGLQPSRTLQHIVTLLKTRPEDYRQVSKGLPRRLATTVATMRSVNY

[14] = target: CCR4-NOT transcription complex subunit 1 (Homo sapiens) (UniProt A5YKK6); assay: Binding affinity to CNOT1 protein in human INA-6 cells after 3 hrs by nanoLC-MS/MS method; format: cell-based; how it was run: as §1
Sequence of CCR4-NOT transcription complex subunit 1 (Homo sapiens) (A5YKK6 whole entry, one chain of several): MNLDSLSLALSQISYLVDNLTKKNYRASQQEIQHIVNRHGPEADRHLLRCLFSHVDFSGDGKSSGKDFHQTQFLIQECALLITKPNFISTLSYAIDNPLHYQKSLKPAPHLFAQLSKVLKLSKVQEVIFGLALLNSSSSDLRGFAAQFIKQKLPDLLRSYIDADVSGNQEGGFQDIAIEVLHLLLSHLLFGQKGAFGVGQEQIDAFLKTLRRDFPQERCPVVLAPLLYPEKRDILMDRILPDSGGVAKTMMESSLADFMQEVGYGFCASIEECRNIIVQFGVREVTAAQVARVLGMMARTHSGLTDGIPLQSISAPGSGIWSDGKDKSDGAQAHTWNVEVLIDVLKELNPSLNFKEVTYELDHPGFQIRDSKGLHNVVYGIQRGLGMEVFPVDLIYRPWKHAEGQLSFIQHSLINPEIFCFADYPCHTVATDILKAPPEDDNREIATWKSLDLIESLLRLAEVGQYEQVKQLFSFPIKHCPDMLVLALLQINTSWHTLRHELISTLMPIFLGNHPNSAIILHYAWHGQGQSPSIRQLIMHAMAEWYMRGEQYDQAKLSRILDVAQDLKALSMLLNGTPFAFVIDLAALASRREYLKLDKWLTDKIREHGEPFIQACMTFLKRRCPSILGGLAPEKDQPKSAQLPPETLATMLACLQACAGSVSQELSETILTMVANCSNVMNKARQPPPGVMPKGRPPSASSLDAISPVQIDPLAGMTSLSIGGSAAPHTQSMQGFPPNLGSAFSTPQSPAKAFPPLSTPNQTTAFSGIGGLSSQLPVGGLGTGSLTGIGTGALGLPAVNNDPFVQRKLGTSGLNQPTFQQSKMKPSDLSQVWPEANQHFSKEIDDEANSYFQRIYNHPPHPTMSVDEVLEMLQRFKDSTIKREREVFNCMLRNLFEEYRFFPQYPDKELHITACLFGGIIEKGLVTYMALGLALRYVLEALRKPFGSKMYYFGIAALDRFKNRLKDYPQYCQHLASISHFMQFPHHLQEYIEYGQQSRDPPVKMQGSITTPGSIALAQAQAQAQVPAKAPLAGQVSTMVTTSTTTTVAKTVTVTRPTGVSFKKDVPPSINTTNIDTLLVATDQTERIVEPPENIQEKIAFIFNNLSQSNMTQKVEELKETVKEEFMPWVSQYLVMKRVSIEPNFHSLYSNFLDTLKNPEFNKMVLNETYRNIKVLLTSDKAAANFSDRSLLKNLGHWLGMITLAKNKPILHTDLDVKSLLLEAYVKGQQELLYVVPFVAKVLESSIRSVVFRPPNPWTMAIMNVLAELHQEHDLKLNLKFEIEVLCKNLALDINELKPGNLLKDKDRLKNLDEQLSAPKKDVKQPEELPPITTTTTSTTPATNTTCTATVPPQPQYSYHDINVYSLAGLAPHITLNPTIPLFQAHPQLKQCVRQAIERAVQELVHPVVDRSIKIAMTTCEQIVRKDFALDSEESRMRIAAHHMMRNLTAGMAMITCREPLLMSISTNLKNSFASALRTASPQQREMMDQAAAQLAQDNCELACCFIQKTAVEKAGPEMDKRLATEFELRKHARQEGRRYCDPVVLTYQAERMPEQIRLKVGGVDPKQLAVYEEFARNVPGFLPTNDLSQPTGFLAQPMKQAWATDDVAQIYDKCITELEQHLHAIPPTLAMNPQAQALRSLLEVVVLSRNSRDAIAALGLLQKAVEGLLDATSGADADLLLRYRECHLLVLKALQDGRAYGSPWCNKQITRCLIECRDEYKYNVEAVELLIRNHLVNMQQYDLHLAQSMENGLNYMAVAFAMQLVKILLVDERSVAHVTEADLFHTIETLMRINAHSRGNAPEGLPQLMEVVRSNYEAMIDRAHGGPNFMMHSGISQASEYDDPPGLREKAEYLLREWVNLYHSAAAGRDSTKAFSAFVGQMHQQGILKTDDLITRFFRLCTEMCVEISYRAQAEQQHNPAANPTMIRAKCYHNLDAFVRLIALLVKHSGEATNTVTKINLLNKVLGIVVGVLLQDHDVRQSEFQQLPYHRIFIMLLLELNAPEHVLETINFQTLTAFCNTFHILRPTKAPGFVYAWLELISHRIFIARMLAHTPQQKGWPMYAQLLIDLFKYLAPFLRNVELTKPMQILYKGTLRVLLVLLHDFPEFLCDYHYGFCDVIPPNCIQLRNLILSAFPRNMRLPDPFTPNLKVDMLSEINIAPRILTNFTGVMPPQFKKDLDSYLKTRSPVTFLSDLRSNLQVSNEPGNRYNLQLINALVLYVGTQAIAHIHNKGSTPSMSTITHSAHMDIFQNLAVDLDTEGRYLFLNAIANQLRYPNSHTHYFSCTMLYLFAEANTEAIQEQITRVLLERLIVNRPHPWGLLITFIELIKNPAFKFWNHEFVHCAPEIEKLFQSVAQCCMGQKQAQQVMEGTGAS

[15] = target: Protein MON2 homolog (Homo sapiens) (UniProt Q7Z3U7); assay: Binding affinity to MON2 protein in human INA-6 cells after 3 hrs by nanoLC-MS/MS method; format: cell-based; how it was run: as §1
[16] = target: Protein CIP2A (Homo sapiens) (UniProt Q8TCG1); assay: Binding affinity to CIP2A protein in human INA-6 cells after 3 hrs by nanoLC-MS/MS method; format: cell-based; how it was run: as §1
[17] = target: Survival motor neuron protein (Homo sapiens) (UniProt Q16637); assay: Binding affinity to survival motor neuron protein in human INA-6 cells after 3 hrs by nanoLC-MS/MS method; format: cell-based; how it was run: as §1
Sequence of Survival motor neuron protein (Homo sapiens) (Q16637 whole entry): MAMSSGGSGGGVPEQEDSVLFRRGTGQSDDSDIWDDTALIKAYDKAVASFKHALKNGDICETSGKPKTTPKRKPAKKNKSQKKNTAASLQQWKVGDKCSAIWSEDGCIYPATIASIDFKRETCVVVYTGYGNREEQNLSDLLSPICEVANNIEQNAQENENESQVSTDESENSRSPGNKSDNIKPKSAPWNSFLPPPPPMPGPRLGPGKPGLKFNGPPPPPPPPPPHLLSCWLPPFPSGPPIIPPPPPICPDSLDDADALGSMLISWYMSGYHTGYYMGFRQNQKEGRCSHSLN

[18] = target: MICOS complex subunit MIC10 (Homo sapiens) (UniProt Q5TGZ0); assay: Binding affinity to MICOS complex subunit MIC10 in human INA-6 cells after 3 hrs by nanoLC-MS/MS method; format: cell-based; how it was run: as §1
[19] = target: Serine/threonine-protein phosphatase 6 regulatory subunit 3 (Homo sapiens) (UniProt Q5H9R7); assay: Binding affinity to serine/threonine-protein phosphatase 6 regulatory subunit 3 in human INA-6 cells after 3 hrs by nanoLC-MS/MS method; format: cell-based; how it was run: as §1
[20] = target: Serine/threonine-protein phosphatase 6 regulatory ankyrin repeat subunit C (Homo sapiens) (UniProt Q8NB46); assay: Binding affinity to serine/threonine-protein phosphatase 6 regulatory ankyrin repeat subunit C in human INA-6 cells after 3 hrs by nanoLC-MS/MS method; format: cell-based; how it was run: as §1
[21] = target: Conserved oligomeric Golgi complex subunit 8 (Homo sapiens) (UniProt Q96MW5); assay: Binding affinity to COG8 in human INA-6 cells after 3 hrs by nanoLC-MS/MS method; format: cell-based; how it was run: as §1
[22] = target: CCR4-NOT transcription complex subunit 6-like (Homo sapiens) (UniProt Q96LI5); assay: Binding affinity to CCR4-NOT transcription complex subunit 6-like in human INA-6 cells after 3 hrs by nanoLC-MS/MS method; format: cell-based; how it was run: as §1
[23] = target: Stalled ribosome sensor GCN1 (Homo sapiens) (UniProt Q92616); assay: Binding affinity to GCN1 protein in human INA-6 cells after 3 hrs by nanoLC-MS/MS method; format: cell-based; how it was run: as §1
[24] = target: CCR4-NOT transcription complex subunit 1 (Homo sapiens) (UniProt A5YKK6); assay: Binding affinity to CCR4-NOT transcription complex subunit 1 in human INA-6 cells after 3 hrs by nanoLC-MS/MS method; format: cell-based; how it was run: as §1
[25] = target: Conserved oligomeric Golgi complex subunit 6 (Homo sapiens) (UniProt Q9Y2V7); assay: Binding affinity to COG6 in human INA-6 cells after 3 hrs by nanoLC-MS/MS method; format: cell-based; how it was run: as §1
[26] = target: Mitogen-activated protein kinase kinase kinase 5 (Homo sapiens) (UniProt Q99683); assay: Binding affinity to MAP3K5 in human INA-6 cells after 3 hrs by nanoLC-MS/MS method; format: cell-based; how it was run: as §1
[27] = target: Conserved oligomeric Golgi complex subunit 1 (Homo sapiens) (UniProt Q8WTW3); assay: Binding affinity to COG1 in human INA-6 cells after 3 hrs by nanoLC-MS/MS method; format: cell-based; how it was run: as §1
[28] = tested on: INA-6; assay: Inhibition of heat shock response in human INA-6 cells assessed as reduction in HSF-1 mediated upregulation of the heat shock protein HSP72 at 50 uM preincubated for 4 hrs followed by HSP90 inhibitor and HSR inducer NVP-AUY922 addition measured after 4 hrs by ELISA; format: functional, cell-based
How it was run: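 HSP72 quantified by ELISA in the same protein lysates used for Western blots. INA-6 cells received compound for 4 h, then NVP-AUY922 co-treatment for 4 h more to stimulate HSF1. DMSO-only and NVP-AUY922-only cells served as negative and positive controls.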

[29] = target: Brefeldin A-inhibited guanine nucleotide-exchange protein 2 (Homo sapiens) (UniProt Q9Y6D5); assay: Binding affinity to BIG2 protein in human INA-6 cells after 3 hrs by nanoLC-MS/MS method; format: cell-based; how it was run: as §1
[30] = target: MICOS complex subunit MIC25 (Homo sapiens) (UniProt Q9BRQ6); assay: Binding affinity to MICOS complex subunit MIC25 in human INA-6 cells after 3 hrs by nanoLC-MS/MS method; format: cell-based; how it was run: as §1
Sequence of MICOS complex subunit MIC25 (Homo sapiens) (Q9BRQ6 whole entry, one chain of several): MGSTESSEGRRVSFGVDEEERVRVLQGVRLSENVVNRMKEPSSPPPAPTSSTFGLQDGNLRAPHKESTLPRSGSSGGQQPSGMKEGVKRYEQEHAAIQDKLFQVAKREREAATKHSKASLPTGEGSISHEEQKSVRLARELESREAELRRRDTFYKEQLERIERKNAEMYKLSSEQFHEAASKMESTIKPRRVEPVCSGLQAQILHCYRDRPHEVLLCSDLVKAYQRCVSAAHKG

SMILES | Activity [1] | Activity [2] | Activity [3] | Activity [4] | Activity [5] | Activity [6] | Activity [7] | Activity [8] | Activity [9] | Activity [10] | Activity [11] | Activity [12] | Activity [13] | Activity [14] | Activity [15] | Activity [16] | Activity [17] | Activity [18] | Activity [19] | Activity [20] | further results
O=C(CCCC[C@@H]1SC[C@@H]2NC(=O)N[C@@H]21)NCCOCCOCCNCCOc1ccc(C(C(=O)NCc2ccccc2)N(C(=O)CCc2ccccc2)C2CC2)cc1 (mixture of isomers) | Active | Active | Active | Active | Active | Active | Active | Active | Active | Active | Active | Active | Active | Active | Active | Active | Active | Active | Active | Active | Activity [21]: Active; Activity [22]: Active; Activity [23]: Active; Activity [24]: Active; Activity [25]: Active; Activity [26]: Active; Activity [27]: Active; HSP72 upregulation inhibition (active/not active) [28]: inactive; Activity [29]: Active; Activity [30]: Active
O=C(CCCC[C@@H]1SC[C@@H]2NC(=O)N[C@@H]21)NCCOCCOCCNCCOc1ccc(C(C(=O)NCc2ccccc2)N(C(=O)CCc2ccc(O)cc2)C2CC2)cc1 (mixture of isomers) | Active | Active | Active | Active | Active | Active | Active | Active | Active | Active | Active | Active | Active | Active | Active | Active | Active | Active | Active | Active | Activity [21]: Active; Activity [22]: Active; Activity [23]: Active; Activity [24]: Active; Activity [25]: Active; Activity [26]: Active; Activity [27]: Active; HSP72 upregulation inhibition (active/not active) [28]: inactive; Activity [29]: Active; Activity [30]: Active

From ChEMBL document CHEMBL4011617, “Ugi Reaction-Derived α-Acyl Aminocarboxamides Bind to Phosphatidylinositol 3-Kinase-Related Kinases, Inhibit HSF1-Dependent Heat Shock Response, and Induce Apoptosis in Multiple Myeloma Cells” (J Med Chem, 2017)
